Source: PubChem BioAssay (several laboratories)
Rpn11 block = Rpn11 (human) deubiquitinase inhibition | O00487 | AID 588493 | human 26S proteasome, Ub4-pepOG fluorescence polarization; 20S core pre-blocked with epoxomicin | actives 0.59% (n = 360,000) | inhibition, % at 20 µM;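 active = inhibition at 20 µM, scaled to each plate's controls, above about 33%, limit read from the data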
Target sequence (O00487 whole entry, looked up): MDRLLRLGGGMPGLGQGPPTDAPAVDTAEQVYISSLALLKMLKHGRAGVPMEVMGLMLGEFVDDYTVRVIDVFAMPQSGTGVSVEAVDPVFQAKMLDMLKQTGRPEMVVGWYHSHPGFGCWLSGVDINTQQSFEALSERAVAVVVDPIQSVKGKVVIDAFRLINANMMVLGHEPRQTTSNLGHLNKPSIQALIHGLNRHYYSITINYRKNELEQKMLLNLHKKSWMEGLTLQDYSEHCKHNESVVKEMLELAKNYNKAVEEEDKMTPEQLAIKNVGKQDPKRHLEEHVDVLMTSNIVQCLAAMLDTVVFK
CSN deneddyl inh = inhibitors of human CSN-mediated cullin deneddylation; inhibition, % at 12.5 µM; Purified CSN, SCF-Nedd8-OG deneddylation, fluorescence polarization; actives 0.38% (n = 360,000); Q92905;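 active = pattern-corrected inhibition above about 35%, with an unprinted fluorescence ratio check between 0.5 and 1.5, limit read from the data, passing the limit was not always enough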
Target sequence (Q92905 whole entry, looked up, one chain of several): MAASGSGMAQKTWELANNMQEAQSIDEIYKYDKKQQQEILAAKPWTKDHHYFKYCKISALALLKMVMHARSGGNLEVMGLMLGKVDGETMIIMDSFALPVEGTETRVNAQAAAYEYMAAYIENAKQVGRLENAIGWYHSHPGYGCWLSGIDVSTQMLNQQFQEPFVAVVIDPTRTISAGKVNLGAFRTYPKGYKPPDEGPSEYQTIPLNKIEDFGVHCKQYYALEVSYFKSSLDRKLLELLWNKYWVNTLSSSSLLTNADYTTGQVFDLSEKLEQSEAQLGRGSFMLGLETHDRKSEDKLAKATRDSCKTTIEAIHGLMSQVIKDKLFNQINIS
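Assay system: purified human Csn5 enzyme expressed in HEK293T cells; Input: 0.24 nM Csn5 enzyme, final concentration; Reagent: 10 nM SCFSkp2-Nedd8OG; Compound dosing: 12.5 µM single point; Times: reaction 90 min, room temperature; Technique: fluorescence polarization readout.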
Neddyl block = inhibitors of human cullin neddylation | P61081+Q13564 | TR-FRET cullin neddylation, biochemical | inhibition, % at 25 µM | actives 0.58% (n = 360,000) | AID 651699; in the data active = inhibition above about 36%
PREPL inhibitor = inhibits the human prolyl oligopeptidase-like enzyme. Q4J6C6. recombinant PREPL, fluorescence polarization activity-based probe. inhibition, % at 5.96 µM. actives 0.68% (n = 320,000). AID 2751; in the data active = inhibition above about 43%
Tb MetRS inh = blocks T. brucei methionyl-tRNA synthetase activity | purified T. brucei MetRS, ATP depletion, Kinase-Glo luminescence | inhibition, % at 11.9 µM | actives 0.4% (n = 360,000) | AID 624268;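 active = inhibition above a per-plate cutoff of the control wells' mean inhibition plus 3 SD, cut at about 5.5% in these data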
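Test system: purified T. brucei MetRS enzyme. Also added: ATP, methionine and E. coli bulk tRNA substrates. Compound: 11.9 µM single point. Schedule: 15 min enzyme-compound preincubation, 2 h reaction, 10 min detection, 25 °C. Signal: luciferase luminescence of residual ATP, Kinase-Glo. Evaluation: percent inhibition versus plate control medians. Controls: DMSO wells, low control.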
HNF4A DNA FP = change in binding of human HNF4 alpha to DNA | actives 0.3% (n = 360,000) | AID 1224865 | activity change, % at 10 µM | P41235 | HNF4a-FITC DNA binding, fluorescence polarization, 1 h; in the data active = activity change above about 30%, passing the limit was not always enough
Neddyl conf = confirmation of human cullin neddylation inhibitors. calls only at 25 µM. shares compounds with Neddyl block. TR-FRET cullin neddylation biochemical assay. actives 13% (n = 1,800). AID 652217; in the data active = inhibition above about 40%;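 note: neddylation substrate is the cullin 1 ring ligase complex with SKP2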
Numbers stand for hits; . = inactive; / = no result shown; + = active, no number. Hits are enriched below; roughly 2.4% of the tested compounds scored in any of these assays.

SMILES	Rpn11 block	CSN deneddyl inh	Neddyl block	PREPL inhibitor	Tb MetRS inh	HNF4A DNA FP	Neddyl conf
CCCN(CC(=O)Nc1ccccc1C)C(=O)c1ccc(-c2ccc(C(C)=O)cc2)o1	.	.	60.7	.	.	.	/
COc1ccc(C(=O)OCC(=O)c2ccco2)cc1[N+](=O)[O-]	.	.	.	/	.	.	/
CN(C)c1ccc(/C=N/NC(=O)CCCCCNC(=O)c2ccccc2)cc1	.	.	43	.	.	.	+
CCCC(=O)N1CCN(c2nc(CC(C)C)c3c(c2C#N)CCC3)CC1	.	.	38	.	.	.	.
COc1ccc(OCC(=O)N/N=C/c2ccc(N(C)C)cc2)cc1	.	.	45	.	.	.	+
O=C(CCc1ccccc1)Nc1nnc(-c2ccccn2)o1	.	.	42	.	.	.	+
O=C(O)c1cc2cc(OCc3ccccc3)ccc2[nH]1	.	.	51	.	.	.	.
Cc1ccc2c(c1)COc1c3ccc(C(=O)NC(C)C)cc3nn1-2	.	.	51	.	.	.	+
Cc1nc2ccc(NC(=O)/C=C/C(=O)O)cc2nc1C	.	.	.	.	.	.	/
Cc1cccc(N(CC(=O)NCCSCc2ccco2)S(=O)(=O)c2ccccc2)c1	.	.	.	.	.	.	/
Cc1cc2nc(-c3nnnn3-c3c(C)cccc3C)c(=O)[nH]c2cc1C	/	.	48	/	.	.	.
O=C(Nc1csc([N+](=O)[O-])c1)Nc1c(Cl)cccc1Cl	.	.	.	.	.	.	/
O=C(CCC1CCCC1)NNC(=O)c1cccc(Cl)c1	.	.	.	.	.	.	/
CCCC#Cc1ccc2c(c1)O[C@@H](CN(C)Cc1ccc3c(c1)OCO3)[C@H](C)CN([C@@H](C)CO)S2(=O)=O	.	.	.	/	.	.	/
O=c1oc2ccccc2n1CCn1c2ccccc2c2nc3ccccc3nc21	.	52	/	.	.	.	/
CNc1nc(NCc2ccccc2)c2ccccc2n1	.	.	.	.	.	.	/
N#Cc1cccc(NC(=O)c2cncn2-c2ccccc2)c1	.	.	.	.	.	.	/
CCOc1cccc(C=NNc2ccc(S(=O)(=O)Nc3ccccc3C(=O)O)cc2[N+](=O)[O-])c1O	.	.	.	.	.	.	/
CC(C)NC(=O)C1Cc2c(-c3ccccc3Oc3ccccc3)ccnc2O1 (stereo unspecified)	.	.	.	/	.	.	/
COc1ccccc1/C=N/Nc1cc(C)nc2ccc(C)cc12	.	.	40	.	.	.	.
N#C/C(=C\c1ccccc1OCc1ccc(C(=O)O)cc1)C(=O)Nc1ccc(O)cc1	.	.	.	.	.	.	/
O=S1(=O)N[C@@H](Cc2ccccc2)COc2cccc(N3CCC[C@H]3CO)c21	/	.	.	/	.	.	/
CCn1cc(C(=O)O)c(=O)c2cc(F)c(N3CCN(C(=O)Nc4ccccc4)CC3)cc21	.	.	53	.	.	.	.
COc1ccc(N2CCN(C(=O)c3ccc(C)cc3)CC2)c([N+](=O)[O-])c1	.	.	.	.	.	.	/
Cc1cccc(NC(=O)COc2cccc3c2CCNC3=O)c1	.	.	.	/	.	.	/
SMILES	Rpn11 block	CSN deneddyl inh	Neddyl block	PREPL inhibitor	Tb MetRS inh	HNF4A DNA FP	Neddyl conf
COc1ccccc1-c1nnc(N)s1	.	.	41	.	.	.	.
Cc1cc(N2CCN(C)CC2)nc2ccc(NC(=O)CCC(=O)NCc3ccco3)cc12	.	.	43.1	.	.	.	.
CC(C)=CCC/C(C)=C/CNC(=O)C[C@H]1C[C@H](C(=O)N2CCOCC2)[C@@]2(CCC3CCCC3)c3[nH]c4cc(CCC(=O)N(C)C)ccc4c3CCN2C1=O	.	.	.	/	.	.	/
CC1CCN(C(=O)CSc2nc(N)c3c4c(sc3n2)CN(C)CC4)CC1	.	.	.	/	.	.	/
O=C(Nc1cc(C(=O)Nc2ccccc2C(=O)O)cc(C(=O)Nc2ccccc2C(=O)O)c1)c1ccccc1	.	.	49	.	.	.	.
CC(=O)Nc1ccc(N=c2cc([N+](=O)[O-])cc(Cl)n2O)cc1	.	.	.	.	.	.	/
O=C(Nc1ccccc1)c1cc2ccccc2s1	.	.	.	/	.	.	/
CCn1ncc(/C=N\NC(=O)c2ccc3c(c2)c(C)c(C)n3Cc2ccccc2)c1C	.	.	/	.	.	.	/
CCN(CC)C1=N/C(=C\c2ccc(OC)cc2)C(=O)N1c1ccccc1	.	.	48.5	.	.	.	.
CCN(CC)CCNC(=O)c1nn(-c2ccc(C)cc2)c(=O)c2c1c1ccccc1n2C	.	.	43	.	.	.	.
CCc1c(C(=O)N/N=C/c2ccc(OCc3ccc(F)cc3)c(OC)c2)nnn1-c1nonc1N	.	.	42.9	.	.	.	.
COc1cc(C(=O)NCc2cn3ccccc3n2)cc(OC)c1OC	.	.	.	.	.	.	/
CCCn1cc([C@@H]2C[C@H]3CN(Cc4cccc(Cl)c4)C(=O)[C@]34CCCN24)c(C)n1	.	.	.	.	.	.	/
CC1(C)CC2(CCO1)C(Nc1ccccc1)=NC(=S)N2CC(N)=O (stereo unspecified)	.	.	36	.	.	.	.
CCN(CC)c1nc(C)c(C(=S)Nc2cc([N+](=O)[O-])ccc2Cl)s1	/	.	.	.	.	47	/
C(=Cc1c[nH]c2ccccc12)c1ccc2ccccc2n1	.	.	/	/	.	37	/
O=c1ccc(/C=C/c2ccccc2)nn1Cc1ccccc1	.	.	49	.	.	.	.
COc1cc(C(=O)NCCSc2ccc(F)cc2)cc(OC)c1OC	.	.	.	.	.	.	/
Cc1ccc2oc(-c3ccco3)cc(=O)c2c1	.	.	45	.	.	.	+
c1csc(-c2nc3nc4ccccc4nc3n2Cc2ccc3c(c2)OCO3)c1	.	.	37	.	.	.	.
O=C(C[n+]1cccc(C(=O)Nc2ccccc2)c1)c1ccccc1	/	.	.	/	.	.	/
Cc1ccc(NC(=O)c2ccc(-n3cccn3)c([N+](=O)[O-])c2)cc1	.	.	.	.	.	.	/
Cc1ccc(-n2nc3cc(C)c(N)cc3n2)cc1	.	.	/	.	.	.	/
O=C(CSc1cccc2cccnc12)Nc1cc(C(=O)O)cc(C(=O)O)c1	.	.	48.6	.	.	.	+
